Read-outs that look alike come from different tables or passages of the source. Values belong to the compound of their own block, whether it stands above or below them.
What was measured:
DNA-PKcs [1] = biological target: T1, DNA-PKcs (Homo sapiens, UniProt P78527); assay: DNA-PKcs kinase assay; type: biochemical; conditions: for DNA-PKcs inhibition by truncated/mutant/phosphorylated peptide derivatives: alanine scanning and mutant peptides, DNA-PKcs kinase activity (Fig. 6A)
DNA-PKcs [2] = biological target: T1, DNA-PKcs; assay: Protease protection assay; type: biochemical; conditions: 10 μM, trypsin 0.01% 8 min 37°C, immunoblot (Fig. 4H)
DNA-PKcs [3] = biological target: T1, DNA-PKcs; assay: ELISA of GNFRYLAPP/DNA-PKcs interaction; type: binding; conditions: pure DNA-PK, 1 μM ATP, sonicated DNA, 37°C 1 h, fluorescence read-out (Fig. 4B)
In short: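 Bait wells: streptavidin plates coated with 100 ng biotinylated linearized pSP72 or 10 ng biotinylated test peptide (or biotinylated scrambled control), or adsorption plates coated with 250 units pure DNA-PK. After blocking, prey is added for 1 h at 37°C with 1 μM ATP, sonicated DNA (50 ng/μL) and protease/phosphatase inhibitors. Non-biotinylated test or scrambled peptide serves as competitor. DNA-PKcs is read with fluorophore-conjugated antibodies and peptide with FITC-streptavidin (1:500) on a fluorescence plate reader.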

CAPAN1 cells [4] = assay: Clonogenic assay, BRCA2-null cells; type: cell-based
HCC1937 cells [5] = assay: Clonogenic assay, BRCA1-null cells; type: cell-based
CAPAN1 cells [6] = assay: Neutral comet assay, BRCA2-null cells; type: cell-based
HCC1937 cells [7] = assay: Neutral comet assay, BRCA1-null cells; type: cell-based
[8] = tested on: Phosphorylated DNA-PKcs (T2609) in KS1767 cells; assay: DNA-PKcs autophosphorylation; type: cell-based, human; conditions: KS1767, 10 μM, 30 minutes after 3 Gy (Fig. 5B)
In short: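 Peptides, penetratin-fused test or scrambled control at 10 μM, are added to standard growth medium of KS1767 Kaposi sarcoma cells 72 h before irradiation or mock-irradiation. Irradiation uses a 137Cs source at 333 cGy per minute.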

KS1767 cells = assay: Nuclear focus formation after irradiation, DNA-PKcs +/+ cells; type: cell-based, human; conditions: 10 μM
In short: (§1)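 Peptides at 10 μM are added to growth medium 72 h before irradiation or mock-irradiation (137Cs, 333 cGy per minute). Cells are grown on coverslips and fixed 3 min in ice-cold acetone:methanol 1:1 at set times after irradiation. They are blocked 1 h at room temperature in 5% goat serum, with primary reagents in 1% BSA overnight at 4°C and secondary reagents 1 h at room temperature. Foci are imaged by inverted fluorescence microscopy.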

M059J cells = assay: Nuclear focus formation after irradiation, DNA-PK -/- cells; type: cell-based; conditions: 10 μM, 1 h after 3 Gy, FITC-streptavidin (Fig. 5A left)
In short: as §1

Compound: COc1cc(C=O)c([N+](=O)[O-])cc1OC [DMNB, reference compound]
- radiosensitivity by clonogenic assay (CAPAN1 cells [4]): increased radiosensitivity
- radiosensitivity by clonogenic assay (HCC1937 cells [5]): increased radiosensitivity
- residual double-strand breaks by neutral comet assay (CAPAN1 cells [6]): increased residual double-strand breaks
- residual double-strand breaks by neutral comet assay (HCC1937 cells [7]): increased residual double-strand breaks

Compound: GNFRYLAPP-pen
- radiosensitivity by clonogenic assay (CAPAN1 cells [4]; CAPAN1 (BRCA2-null), 10 μM, 72 h pre-incubation (Fig. 5D-E)): increased radiosensitivity
- phosphorylated DNA-PKcs (T2609) signal after irradiation [8]: no signal was detected
- radiosensitivity by clonogenic assay (HCC1937 cells [5]; HCC1937 (BRCA1-null), 10 μM, 72 h pre-incubation (Fig. 5D-E)): increased radiosensitivity
- nuclear focus formation of biotinylated peptide (KS1767 cells; KS1767 (DNA-PKcs +/+), 1 h after 3 Gy, FITC-streptavidin (Fig. 5A left)): formed foci
- resolution of peptide foci over time after irradiation (KS1767 cells; KS1767, 3 Gy, majority of cells retaining foci as late as 12 hours (Fig. 5A right)): slow resolution
- residual double-strand breaks by neutral comet assay (CAPAN1 cells [6]; CAPAN1 (BRCA2-null), 10 μM, 72 h pre-incubation, 3 and 6 hours after 6 Gy (Fig. 5C)): increased residual double-strand breaks
- residual double-strand breaks by neutral comet assay (HCC1937 cells [7]; HCC1937 (BRCA1-null), 10 μM, 72 h pre-incubation, 3 and 6 hours after 6 Gy (Fig. 5C)): increased residual double-strand breaks
- nuclear focus formation of biotinylated peptide (M059J cells): did not form foci

Compound: GSFRYL
- DNA-PKcs inhibition by truncated/mutant/phosphorylated peptide derivatives (DNA-PKcs [1]): abolished

Continued, in another order:

- phosphorylation of the peptide itself by DNA-PKcs (DNA-PKcs [1]; Fig. 4C): not phosphorylated
- mode of DNA-PKcs inhibition (DNA-PKcs [1]; conclusion from binding, kinase and protease protection data): non-competitive inhibitor
- effect on DNA-PKcs phosphorylation of its p53-derived consensus substrate (DNA-PKcs [1]; pure DNA-PK, increasing molar ratios of peptide to substrate (Fig. 4C)): progressively inhibited
- interaction with DNA-PKcs by ELISA (DNA-PKcs [3]): sufficient for attracting
Compound: GNFRYLAPP
- effect on DNA-induced protection of DNA-PKcs from trypsin digestion (DNA-PKcs [2]): prevented the protection from trypsin digestion

- interaction with DNA-PKcs by ELISA (DNA-PKcs [3]): no detectable interaction
Compound: RYPAGLPFL [scrambled peptide, reference compound]

- DNA-PKcs inhibition by truncated/mutant/phosphorylated peptide derivatives (DNA-PKcs [1]): reestablished DNA-PKcs inhibition
Compound: GpSFRYL

Reference: paper PMC3057608 (Cancer research, 2011)
